Assay outcomes deposited in PubChem by several laboratories.
Insulin prom up = MIN6 insulin promoter up-regulation. MIN6 insulin promoter-GFP reporter, high-content imaging; stronger effect = higher value. z-score at 5 µM. 190,000 compounds, 0.3% hits. AID 1625;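 active = z-score above 3 at 5 µM with at least 500 cells counted in the well; inconclusive = wells under 500 cells, flagged as cytotoxic or low count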
WT yeast gro inh = growth inhibition of WT yeast, mitochondrial fusion screen; inhibition, % at 10 µM; 190,000 compounds, 2.1% hits; mitochondrial fusion phenotypic screen, WT strain; in the data active = inhibition above about 58%; tested in S. cerevisiae
Rad51 HR inh = Rad51 (human) homologous recombination inhibition; Q06609; hRad51 DNA strand exchange, fluorescence dequenching; inhibition, % at 10 µM; 200,000 compounds, 0.085% hits; AID 1385;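 active = inhibition above 40% at the single screening dose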;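 note: 0% = DMSO control wells and 100% = blanks with heterologous ssDNA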
Target sequence (Q06609 whole entry, looked up): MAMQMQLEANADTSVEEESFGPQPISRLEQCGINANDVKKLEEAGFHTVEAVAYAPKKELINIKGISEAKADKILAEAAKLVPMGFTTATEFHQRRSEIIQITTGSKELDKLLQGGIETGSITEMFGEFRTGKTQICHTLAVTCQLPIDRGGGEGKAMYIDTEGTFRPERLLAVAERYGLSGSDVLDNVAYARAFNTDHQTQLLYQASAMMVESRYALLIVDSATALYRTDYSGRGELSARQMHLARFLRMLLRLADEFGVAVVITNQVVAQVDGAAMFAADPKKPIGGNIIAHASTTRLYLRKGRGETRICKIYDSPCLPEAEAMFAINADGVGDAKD
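Test system: preformed human Rad51 ssDNA filaments. Compound dosing: single dose, 10 µM final compound. Incubation: filaments 15 min 37 °C, then compound 30 min. Technique: FRET fluorescence dequenching, excitation 485 nm, emission 520 nm. Read-out basis: percent inhibition from fluorescence, normalised to plate control and blank means. Benchmarks: plate controls and plate blanks.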
SKKanGAS inh = blocks kanamycin growth of S. pyogenes SKKanGAS strain; BacTiter-Glo, 6 h; inhibition, % at 7.5 µM; 300,000 compounds, 1.3% hits; AID 1662;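 active = mean replicate score, as percent of positive control median, at least 50; inconclusive = mean below 50 but one replicate at or above 50; inactive = mean and every replicate below 50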;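 note: strain carries kanamycin resistance gene driven by streptokinase promoter and grows in 40 µg/ml kanamycin; loss of luminescence reflects streptokinase promoter inhibition or plain growth inhibition; 0% = median of DMSO wells and 100% = positive control at its reference dose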
Autophagy mod = alters autophagy in cells; MEF GFP-LC3 puncta imaging; test concentration mostly 10 µM; AID 463193; 190,000 compounds, 0.98% hits; calls only at 10 µM (by protocol);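 active = percentage of spot-positive cells more than 3 SD above its plate mean, without a fluorescence outlier flag or 80% toxicity; inconclusive = no clear call, values can overlap the other calls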;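 note: spot-positive cell cutoff set from DMSO-treated cells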
Cl transport mod = KCC2 (human) Cl- transport modulation; Q9H2X9; KCC2 cells, thallium flux FluoZin-2 fluorescence; B-score of Tl+ flux slope (higher = more flux/activation; lower = inhibition) at 10 µM; 190,000 compounds, 2.2% hits;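 active = thallium flux slope and its plate-corrected score both differing from the plate sample mean at a set confidence after two filtering rounds, in either direction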;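 note: slope of fluorescence scaled to starting intensity during 10 to 20 s after thallium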
KCC2 secondary = confirmation of human KCC2 transport modulators | shares compounds with Cl transport mod | HEK293-KCC2, thallium flux, FluoZin2 fluorescence; stronger effect = higher value | normalised thallium flux (F/F0 slope) at 10 µM | 3,700 compounds, 15% hits | AID 1713;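 active = thallium flux slope above the same plate's solvent-only control mean plus 3 SD; inconclusive = the two replicate wells disagree; inactive = no significant difference from solvent-only control wells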
KCC2 bumet counter = thallium flux despite bumetanide block in KCC2 cells, secondary assay 3; shares compounds with Cl transport mod; HEK293-KCC2 + bumetanide/ouabain, thallium flux FluoZin2; stronger effect = higher value; normalized thallium flux at 10 µM; 3,700 compounds, 49% hits;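 active = thallium entry rate above the same plate's blocked-transporter control wells by more than 3 SD; inconclusive = the two repeat wells disagree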;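 note: raw slope of fluorescence over initial fluorescence between 10 and 20 s after thallium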
KCC2 sec2 = KCC2 (human) modulation, second secondary assay. HEK293-KCC2, thallium flux FluoZin2 fluorescence; actives lie on both sides; F/F0 rise rate, 10–20 s post-thallium. normalized thallium flux at 10 µM. 3,700 compounds, 23% hits. shares compounds with Cl transport mod;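 active = thallium flux slope more than 3 SD above or below the plate's solvent-only control mean, mostly below; inconclusive = the two repeat wells disagreed; inactive = no significant shift from solvent-only controls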;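 note: raw slope with 0.1% DMSO as baseline and bumetanide as block control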
HEK counter1 = counter-screen for KCC2 modulators: effect in parental HEK293 cells. shares compounds with Cl transport mod. AID 1716. 3,700 compounds, 46% hits. thallium flux FluoZin2, ouabain; baseline-ratio fluorescence slope, 10–20 s after thallium. thallium flux rate (normalised fluorescence) at 10 µM;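 active = thallium flux rate significantly above the same plate's solvent-only control wells, beyond their mean plus 3 SD; inconclusive = the two replicate wells gave conflicting results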
KCC2 ouabain = modulates human KCC2 on retest with ouabain; AID 1717; HEK293-KCC2, thallium flux FluoZin2 fluorescence; bidirectional: low = inhibitor, high = activator; 3,700 compounds, 48% hits; raw Tl+ flux slope (below DMSO = inhibition, above = activation) at 10 µM; shares compounds with Cl transport mod;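 active = thallium flux slope beyond 3 SD from same-plate DMSO control mean in most replicates, usually higher, sometimes lower; inconclusive = repeat tests gave conflicting results; inactive = no significant difference from controls in most replicates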;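 note: slope of initial-normalized fluorescence between seconds 10 and 20 after thallium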
HEK counter2 = acts in parental HEK cells, second KCC2 counter-screen | thallium flux slope at 10 µM | 3,700 compounds, 33% hits | AID 1718 | HEK293 parental, thallium flux FluoZin-2 fluorescence slope | shares compounds with Cl transport mod;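 active = thallium flux slope above the same plate's solvent-control mean plus 3 SD in both duplicate wells; inconclusive = duplicate wells that disagreed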;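 note: run without ouabain in cells lacking the KCC2 cotransporter; slope of fluorescence scaled to its starting value between 10 and 20 s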
Starred values were filed as active, the others as inactive; i = inactive; ? = inconclusive; · = no result given. A selection: hits, their analogues and other compounds. The true share with any hit is near 4.2%.

SMILES | Insulin prom up | WT yeast gro inh | Rad51 HR inh | SKKanGAS inh | Autophagy mod | Cl transport mod | KCC2 secondary | KCC2 bumet counter | KCC2 sec2 | HEK counter1 | KCC2 ouabain | HEK counter2
O=C(NC1CC1)c1cc2c(s1)-c1ccccc1OC2 | 0.97 | 10 | 7 | -10 | i | · | 0.0071 | 0.0059 | 0.035 | 0.0039 | 0.017* | 0.011
COc1ccc(N2C(=O)CSC23C(=O)N2c4c(cccc43)C(C)=CC2(C)C)cc1 (centres undefined) | -0.23 | 40 | 2 | 12 | i | · | · | · | · | · | · | ·
Cc1ccc(/C(O)=C/C(=O)C(=O)NC23CC4CC(CC(C4)C2)C3)cc1 | 0.1 | · | -2 | 54* | · | 86* | 0.01 | 0.075* | 0.038 | ? | 0.055* | 0.02*
O=C(CNC(=O)COc1ccccc1)NCc1ccccc1F | 0.26 | -8 | -8 | 4 | i | -0.16 | · | · | · | · | · | ·
Oc1ccc(COCc2ccccc2)c2cccnc12 | · | -1 | -2 | ? | i | 3.3* | 0.0082 | 0.028* | 0.034 | 0.013* | ? | 0.011
O/N=C\c1cccn1-c1nccs1 | 0.11 | -1 | -12 | -10 | i | -0.82 | · | · | · | · | · | ·
Fc1ccc(-n2c(-c3ccc4ccccc4n3)n[nH]c2=S)cc1 | -0.57 | -3 | 11 | 0 | i | 6.6* | ? | 0.022* | 0.032 | 0.018* | 0.027* | 0.018*
CCc1c(C)sc(NC(=O)c2cc(C(C)C)on2)c1C#N | -0.31 | 14 | -1 | 2 | i | 7.3* | 0.011 | 0.027* | 0.039 | ? | 0.031* | ?
C=CCNc1oc(/C=C/c2ccccc2)nc1C#N | -1.4 | 21 | -7 | 0 | i | · | · | · | · | · | · | ·
O=C(N/N=C/c1ccccn1)c1ccc(N/N=C/c2ccccn2)cc1 | -0.31 | 0 | -4 | 1 | i | -0.47 | · | · | · | · | · | ·
Cc1nn(-c2cc(C(F)(F)F)ccc2Cl)c2nc(C(Cl)(Cl)Cl)[nH]c(=O)c12 | -0.07 | · | · | 27 | · | 50* | 0.0058 | 0.061* | 0.048* | 0.036* | 0.048* | 0.034*
O=C1Nc2ccccc2S/C1=C/Nc1cccc(Cl)c1 | -0.37 | -5 | 2 | 76* | i | · | 0.017 | ? | 0.029 | 0.0071 | 0.015* | 0.0097
CCn1c(N)[n+](CC(=O)Nc2ccc(SC(F)F)cc2)c2ccccc21 | 0.1 | · | -5 | -1 | · | 0.77 | · | · | · | · | · | ·
O=C(NC(=S)Nc1ccc(Cl)cc1)c1ccccc1 | 0.58 | · | 12 | 19 | · | 76* | 0.016* | 0.052* | 0.037 | ? | 0.046* | 0.023*
O=S(=O)(NCc1csc(-c2cccs2)n1)c1cccc(C(F)(F)F)c1 | -0.25 | · | · | -3 | · | -5.4* | ? | 0.0036 | 0.019* | 0.0058* | 0.01* | ?
Cc1noc(C)c1S(=O)(=O)Nc1ccccc1N1CCOCC1 | · | · | -6 | -3 | · | 0.48 | · | · | · | · | · | ·
S=c1[nH]nc(-c2cccc(Cl)c2)n1/N=C/c1ccco1 | 1.1 | · | 9 | -2 | · | 14* | ? | 0.021* | 0.038 | 0.018* | 0.031* | 0.012
COC(=O)c1ccc(/C(O)=C(\C#N)c2nc3ccccc3s2)cc1 | 0.23 | 4 | 7 | 9 | i | -6.8* | 0.008 | 0.0068 | 0.034 | 0.0038 | 0.013* | 0.01
CN1CC(c2ccccn2)C2(SC(=S)N(Cc3ccccc3)C2=O)C12C(=O)Nc1ccccc12 (centres undefined) | -1.6 | 5 | 7 | -3 | i | -0.0077 | · | · | · | · | · | ·
COCCCn1c(=S)[nH]c2sc3c(c2c1=O)CCCS3 | -0.36 | 6 | 3 | 17 | i | 53* | 0.033* | 0.093* | 0.049* | 0.068* | 0.077* | 0.029*
Cc1ccc2c(c1)C1(C(=O)N2)N2CCCC2C(C(=O)c2ccc3ccccc3c2)C12C(=O)Nc1ccccc12 (centres undefined) | · | · | -12 | · | · | · | · | · | · | · | · | ·
COc1ccc2nc(NC(=O)CNS(=O)(=O)c3cccs3)sc2c1 | · | 16 | 5 | -8 | i | · | 0.01 | 0.0065 | 0.031 | 0.0077 | ? | ?
Cc1cc(C(=O)NCC(c2cccs2)N2CCOCC2)ccc1[N+](=O)[O-] (centres undefined) | · | · | · | -4 | · | · | · | · | · | · | · | ·
ClCc1ncc(-c2ccc(Cl)cc2)o1 | 0.49 | -7 | -36 | -18 | i | 0.45 | · | · | · | · | · | ·
O=C(COc1ccc([N+](=O)[O-])cc1)N/N=C/c1cc([N+](=O)[O-])ccc1N1CCOCC1 | -0.08 | 9 | 6 | 1 | i | 0.11 | · | · | · | · | · | ·
SMILES | Insulin prom up | WT yeast gro inh | Rad51 HR inh | SKKanGAS inh | Autophagy mod | Cl transport mod | KCC2 secondary | KCC2 bumet counter | KCC2 sec2 | HEK counter1 | KCC2 ouabain | HEK counter2
OCC1N=C(c2ccccn2)OC1c1ccccc1 (centres undefined) | -0.06 | -17 | 3 | -2 | i | -5.8* | 0.0072 | 0.007 | 0.03 | 0.0072 | 0.02 | 0.01*
O=C(Cc1ccc(-n2cccc2)cc1)NC1CCCCCC1 | -0.26 | -3 | -5 | -3 | i | -4.2* | 0.0065 | 0.0044 | ? | 0.0072 | 0.016 | 0.01
CCc1cccc(C)c1NC(=O)COC(=O)c1c2c(nc3ccccc13)/C(=C\c1cccs1)CCC2 | 0.28 | 5 | 2 | 15 | i | 0.74 | · | · | · | · | · | ·
Cc1ccc(-n2ncc3c(SCC(=O)NNC(=O)c4ccco4)ncnc32)cc1 | 0.62 | -6 | 0 | 0 | i | 37* | ? | 0.041* | ? | 0.035* | 0.035* | 0.032*
Cc1ccc(CNc2nc3ccccc3n2C)cc1 | · | · | · | 2 | · | · | · | · | · | · | · | ·
COc1nc(N/N=C/c2ccc(-c3ccccc3[N+](=O)[O-])o2)nc(N2CCOCC2)n1 | 0.63 | 2 | -1 | 3 | i | 0.0079 | · | · | · | · | · | ·
O=C(NCC(c1ccco1)N1CCCCC1)c1ccc(COc2ccccc2)cc1 (centres undefined) | · | · | · | -2 | · | · | · | · | · | · | · | ·
O=C(CCc1ccccc1)c1c(O)cc(O)cc1O | -0.03 | · | -3 | 5 | · | -1.4* | 0.0054 | 0.0051 | 0.025* | 0.0081 | ? | 0.011
COC(=O)c1ccc2c(=O)n(CCCCCC(=O)NCc3ccccc3)c(=O)[nH]c2c1 | 0.31 | -2 | 2 | -10 | i | 0.024 | · | · | · | · | · | ·
